Published values gathered from unrelated publications.
Each line is one published result; the experiments were not run side by side.
Target: Ephrin type-B receptor 3 (EPHB3, Homo sapiens, UniProt P54753)
Residues used in one study (P54753 34-998): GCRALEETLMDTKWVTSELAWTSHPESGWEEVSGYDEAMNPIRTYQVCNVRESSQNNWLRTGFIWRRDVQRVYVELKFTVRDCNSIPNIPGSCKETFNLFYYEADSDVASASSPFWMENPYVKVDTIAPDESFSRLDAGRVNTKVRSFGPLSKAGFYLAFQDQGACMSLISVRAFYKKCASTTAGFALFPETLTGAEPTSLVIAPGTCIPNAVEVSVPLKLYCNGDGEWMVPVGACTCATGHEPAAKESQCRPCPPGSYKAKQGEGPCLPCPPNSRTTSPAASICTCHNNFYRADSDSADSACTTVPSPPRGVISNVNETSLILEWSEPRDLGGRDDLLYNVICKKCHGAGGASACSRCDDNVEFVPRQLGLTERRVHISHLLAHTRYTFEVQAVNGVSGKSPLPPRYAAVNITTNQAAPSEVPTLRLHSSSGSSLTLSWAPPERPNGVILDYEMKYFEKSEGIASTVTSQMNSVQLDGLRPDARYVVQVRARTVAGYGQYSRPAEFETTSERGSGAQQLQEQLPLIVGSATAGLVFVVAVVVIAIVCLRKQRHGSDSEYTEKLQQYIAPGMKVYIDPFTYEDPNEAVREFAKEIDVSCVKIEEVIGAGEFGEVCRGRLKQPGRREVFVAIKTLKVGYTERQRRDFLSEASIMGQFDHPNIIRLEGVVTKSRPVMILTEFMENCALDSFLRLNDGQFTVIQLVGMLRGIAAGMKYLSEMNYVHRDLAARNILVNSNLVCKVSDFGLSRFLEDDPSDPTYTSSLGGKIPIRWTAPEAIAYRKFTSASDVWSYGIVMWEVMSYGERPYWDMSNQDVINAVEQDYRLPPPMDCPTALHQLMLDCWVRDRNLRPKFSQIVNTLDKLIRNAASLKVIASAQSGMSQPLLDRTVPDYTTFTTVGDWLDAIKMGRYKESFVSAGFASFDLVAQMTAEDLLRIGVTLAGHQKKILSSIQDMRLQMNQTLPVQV

| Structure (SMILES) | test | setting | endpoint | value |
| --- | --- | --- | --- | --- |
| CCC(=N\O)/C(C)=C/c1ccc(F)cc1 | cell-free assay, competition with immobilised ligand | 1 µM | remaining binding | 75% |
| COc1cc(/C=C/C(=O)CC(=O)/C=C/c2ccc(O)c(OC)c2)ccc1O | enzyme activity, inhibitor | 1 µM | activity vs control | 93% |
| CCN(CC)CCNC(=O)c1c(C)[nH]c(/C=C2\C(=O)Nc3ccc(F)cc32)c1C | enzyme activity, inhibitor | 0.3 µM | inhibition | -5% |
| COc1cc2ncnc(Nc3ccc(F)c(Cl)c3)c2cc1OCCCN1CCOCC1 | cell-free assay | 0.5 µM | remaining signal | 57.5% |
| Cc1nc(C2CCN(C(=O)c3ccc(OC(F)(F)F)cc3N)CC2)c2ncc(N3CCN(C)CC3)cc2n1 | cell-free assay, competition with immobilised ligand | 1 µM | remaining binding | 100% |
| COc1cc2nccc(Oc3ccc(NC(=O)Nc4ccc(F)cc4F)c(F)c3)c2cc1OC | thermal stability, DSF | 10 µM | ΔTm | 5 to 10 °C |
| O=C(Nc1cnn(-c2csc(C(=O)NC3COC3)c2)c1)Nc1ccccc1Cl | enzyme activity, inhibitor | 5 µM | remaining activity | 95.6% |
| Cn1cncc1C1=CN(c2ncnc3[nH]cnc23)CCS1 | enzyme activity, inhibitor, radiometric | 2 µM | inhibition | 20.2% |
| N#CCCc1ccc2c(c1)-c1[nH]c3ccc([N+](=O)[O-])cc3c1CC(=O)N2 | cell-free assay | 0.5 µM | remaining signal | 102% |
| Oc1cccc(-c2nc(N3CCOCC3)c3oc4ncccc4c3n2)c1 | enzyme activity, inhibitor | 10 µM | remaining activity | 127% |
| CNC(=O)c1cc(Oc2ccc(NC(=O)Nc3ccc(Cl)c(C(F)(F)F)c3)cc2)ccn1 | enzyme activity, inhibitor | 0.3 µM | inhibition | 3% |
| Cc1ccc(C(=O)NCc2ccsc2)cc1C#Cc1cn(C(C)C)c2ncnc(N)c12 | enzyme activity, inhibitor | 1 µM | activity vs control | 100% |
| O=c1nc(-c2ccccn2)sc2ccccc12 | cell-free assay, competition with immobilised ligand | 1 µM | remaining binding | 100% |
| COc1cc2ncnc(Nc3ccc(Oc4ccccc4)cc3C)c2cc1OC | enzyme activity, inhibitor | 1 µM | inhibition | 1% |
| O=C(NC[C@@H]1[C@H]2CN(C(=O)OCc3cc(C(F)(F)F)cc(C(F)(F)F)c3)C[C@@H]12)c1ccc2[nH]nnc2c1 | cell-free assay, competition with immobilised ligand | 1 µM | remaining binding | 81% |
| Nc1nc(NC2CCCCC2)sc1C(=O)c1ccccc1 | enzyme activity, inhibitor | 10 µM | remaining activity | 88% |
| Cn1cc(Cl)c2c(Oc3c(F)cc(Nc4cc(Cl)nc(N)n4)cc3F)ccnc21 | cell-free assay, competition with immobilised ligand | 0.1 µM | remaining binding | 100% |
| CC/C(=N\NC(=O)NCc1cccc(O)c1)c1ccc(O)c(C)c1O | enzyme activity, inhibitor | 0.1 µM | inhibition | 0.6% |
| CCCOc1ccc([C@@H]2[C@@H](C(=O)O)[C@H](c3ccc4c(c3)OCO4)CN2CC(=O)Nc2c(CC)cccc2CC)cc1 | cell-free assay, competition with immobilised ligand | 1 µM | remaining binding | 96% |
| C#Cc1cccc(Nc2ncnc3cc(OCCOC)c(OCCOC)cc23)c1 | cell-free assay | 0.5 µM | remaining signal | 58% |
